Test results: ChEMBL document CHEMBL3864132, “Free fatty acid receptor 1 (GPR40) agonists containing spirocyclic periphery inspired by LY2881835” (Bioorg Med Chem, 2016)

Experiments:
[1] = Apparent permeability from apical to basolateral side in human Caco2 cells at 10 uM by HPLC-MS analysis; type: ADME, cell-based; settings: Caco-2
Method in brief: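 Apical-to-basolateral transport across Caco-2 monolayers, integrity checked by TEER in every well. Compound at 10 μM, acceptor concentrations by HPLC-MS. Papp = (VA/(area × time)) × ([drug]acc/[drug]initial,donor), insert area 0.31 cm², in 10^-6 cm/s. Mean of n = 2.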

[2] = Kinetic aqueous solubility of the compound in PBS buffer […] at pH 7.4 after 2 hrs by UV-Visible spectrophotometric analysis; type: physicochemical; settings: read-out: Kinetic_solubility
Method in brief: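 Equilibrated 2 h at 25°C with shaking, then filtered. Filtrates read by UV-Vis scan against 0–400 μM calibration curves in methanol/PBS.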

[3] = Protein binding in human plasma at 1 uM after 5 hrs by HPLC-MS/MS analysis; type: ADME, cell-free; settings: read-out: PPB (converted)
Method in brief: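 Equilibrium dialysis (12–14 kDa MWCO) of plasma spiked at 1 μM (1% solvent) against PBS pH 7.4, 5 h at 37°C with shaking, quadruplicates. Chambers matrix-matched, precipitated with acetonitrile and analysed by HPLC-MS/MS. Bound % = (1 − buffer/plasma peak area) × 100; recovery checked against undialyzed spiked plasma.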

[4] = molecular target: T1, Free fatty acid receptor 1 (Homo sapiens, UniProt O14842); assay: Agonist activity at human FFA1 receptor expressed in CHO cells assessed as induction of Ca2+ flux by fluo-8 dye based FLIPR assay; type: functional, cell-based
Method in brief: (§1)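 CHO cells stably expressing human GPR40 seeded 24 h before assay, loaded 1 h with Fluo-8 calcium dye, read on FLIPR. Agonist response taken as maximum fluorescence change over baseline; concentration-response curves fitted for EC50. Efficacy expressed relative to GW9508 at 5 μM.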

[5] = molecular target: T2, Free fatty acid receptor 2 (Homo sapiens, UniProt O15552); assay: Agonist activity at human FFA2 receptor expressed in CHO cells assessed as induction of Ca2+ flux by fluo-8 dye based FLIPR assay; type: functional, cell-based
T2 sequence (O15552 whole entry): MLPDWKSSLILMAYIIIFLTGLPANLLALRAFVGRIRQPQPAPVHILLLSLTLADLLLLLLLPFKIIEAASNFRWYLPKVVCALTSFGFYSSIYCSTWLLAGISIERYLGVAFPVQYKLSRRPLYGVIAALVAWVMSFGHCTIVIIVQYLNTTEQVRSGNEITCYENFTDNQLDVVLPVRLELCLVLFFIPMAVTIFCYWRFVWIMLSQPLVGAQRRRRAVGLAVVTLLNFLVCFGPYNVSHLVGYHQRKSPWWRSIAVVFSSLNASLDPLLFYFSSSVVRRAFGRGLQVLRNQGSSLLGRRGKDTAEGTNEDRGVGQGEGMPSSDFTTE
Method in brief: (§2)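 CHO lines stably expressing the respective receptor (GPR43, GPR41 or GPR120) used for specificity screening. Cells loaded 1 h with Fluo-8 calcium dye and read by FLIPR; maximum fluorescence change over baseline taken as agonist response.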

[6] = Half life in BALB/c mouse liver microsomes at 2 uM by HPLC-MS analysis; type: ADME
Method in brief: (§3)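 Pooled liver microsomes from male BALB/c mice at 0.42 mg protein/ml in 100 mM potassium phosphate pH 7.4 with MgCl2, NADPH and a G6P/G6PDH regenerating system. Compound 2 μM (1.6% solvent), 37°C, five time points over 40 min, duplicates. Quenched in acetonitrile, analysed by HPLC-MS/MS. kel from ln(AUC) versus time; T1/2 = 0.693/kel; CLint scaled to incubation volume per mg microsomes.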

[7] = Intrinsic clearance in BALB/c mouse liver microsomes at 2 uM up to 40 mins by HPLC-MS analysis; type: ADME; method in brief: as §3
[8] = molecular target: T1, Free fatty acid receptor 1; assay: Agonist activity at human FFA1 receptor expressed in CHO cells assessed as induction of Ca2+ flux by fluo-8 dye based FLIPR assay relative to GW9508; type: functional, cell-based; method in brief: as §1
[9] = molecular target: T3, Free fatty acid receptor 3 (Homo sapiens, UniProt O14843); assay: Agonist activity at human FFA3 receptor expressed in CHO cells assessed as induction of Ca2+ flux by fluo-8 dye based FLIPR assay; type: functional, cell-based; method in brief: as §2
T3 sequence (O14843 whole entry): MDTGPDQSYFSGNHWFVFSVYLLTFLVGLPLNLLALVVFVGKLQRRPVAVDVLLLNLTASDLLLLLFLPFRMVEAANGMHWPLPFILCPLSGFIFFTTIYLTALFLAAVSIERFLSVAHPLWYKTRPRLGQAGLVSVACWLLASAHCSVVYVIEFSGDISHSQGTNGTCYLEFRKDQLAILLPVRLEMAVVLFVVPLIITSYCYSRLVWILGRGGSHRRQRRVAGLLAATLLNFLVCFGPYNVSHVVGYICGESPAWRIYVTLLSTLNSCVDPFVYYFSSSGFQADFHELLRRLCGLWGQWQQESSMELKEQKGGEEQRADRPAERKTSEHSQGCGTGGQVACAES

[10] = molecular target: T4, Free fatty acid receptor 4 (Homo sapiens, UniProt Q5NUL3); assay: Agonist activity at human FFA4 receptor expressed in CHO cells assessed as induction of Ca2+ flux by fluo-8 dye based FLIPR assay; type: functional, cell-based; method in brief: as §2
T4 sequence (Q5NUL3 whole entry): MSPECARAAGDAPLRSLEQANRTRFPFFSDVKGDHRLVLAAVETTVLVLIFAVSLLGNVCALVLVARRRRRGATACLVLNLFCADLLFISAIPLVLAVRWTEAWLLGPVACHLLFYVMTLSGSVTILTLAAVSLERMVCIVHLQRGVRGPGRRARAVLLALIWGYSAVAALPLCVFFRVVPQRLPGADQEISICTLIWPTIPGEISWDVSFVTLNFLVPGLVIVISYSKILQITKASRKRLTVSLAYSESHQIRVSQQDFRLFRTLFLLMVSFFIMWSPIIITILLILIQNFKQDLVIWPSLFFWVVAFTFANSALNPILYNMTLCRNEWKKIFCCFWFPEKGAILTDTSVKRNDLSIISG

[11] = molecular target: T1, Free fatty acid receptor 1; assay: Agonist activity at FFA1 receptor (unknown origin)
Method in brief: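 Read-out on FLIPR as maximum fluorescence change over baseline. Dose-response testing gave EC50 from curve fitting. Efficacy is expressed as % of GW9508 reference agonist used at 5 μM.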

T1 sequence (O14842 whole entry): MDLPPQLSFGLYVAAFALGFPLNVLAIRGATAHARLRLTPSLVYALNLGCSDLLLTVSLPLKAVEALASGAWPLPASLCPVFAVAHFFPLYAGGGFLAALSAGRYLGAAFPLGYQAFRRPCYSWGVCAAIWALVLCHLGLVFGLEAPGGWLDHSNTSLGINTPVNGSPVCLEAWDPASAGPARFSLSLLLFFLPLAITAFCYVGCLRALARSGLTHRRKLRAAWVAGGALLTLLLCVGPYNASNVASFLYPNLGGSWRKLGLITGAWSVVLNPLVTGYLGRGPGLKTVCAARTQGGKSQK

CC(C)NCC(O)COc1cccc2ccccc12 (configuration not stated) [PROPRANOLOL]
Papp A→B at 10 µM [1]: 28 ×10⁻⁶ cm/s

Cc1ccc(CC2CCOC3(CCN(Cc4ccc(COc5ccc(CCC(=O)O)cc5)cc4)CC3)C2)cc1.Cl (configuration not stated)
solubility kinetic at 2 h [2]: 69 µM | fraction unbound at 5 h, 1 µM [3]: 0.002 | EC50 [4]: 77 nM | EC50 [5]: > 10 µM | Papp A→B at 10 µM [1]: 10.4 ×10⁻⁶ cm/s | half-life at 2 µM [6]: 9.6 min | CLint at 40 min, 2 µM [7]: 173 µL/min/mg | Emax [8]: 74% | EC50 [9]: > 10 µM | EC50 [10]: > 10 µM

O=C(O)CCc1ccc(OCc2ccc(CN3CCC4(CC3)CC(OCc3ccc(F)cc3)CCO4)cc2)cc1 (configuration not stated)
EC50 [4]: 2010 nM | Emax [8]: 75%

O=C(O)CCc1ccc(OCc2ccc(CN3CCC4(CC3)CC(OCc3ccc(C(F)(F)F)cc3)CCO4)cc2)cc1 (configuration not stated)
EC50 [4]: > 20000 nM

COC1CCOC2(CCN(Cc3ccc(COc4ccc(CCC(=O)O)cc4)cc3)CC2)C1 (configuration not stated)
EC50 [4]: > 20000 nM

O=C(O)CCc1ccc(OCc2ccc(CN3CCC4(CC3)CC(Cc3nc(C5CC5)no3)CCO4)cc2)cc1 (configuration not stated)
EC50 [4]: 4540 nM | Emax [8]: 53%

CC#C[C@@H](CC(=O)O)c1ccc(OCc2ccc(CN3CCC4(C=Cc5ccccc54)CC3)cc2)cc1 [LY2881835]
EC50 [11]: 233 nM

O=C(O)CCc1ccc(OCc2ccc(CN3CCC4(CCCCO4)CC3)cc2)cc1
EC50 [4]: > 20000 nM

O=C(O)CCc1ccc(OCc2ccc(CN3CCC4(CC3)CC(Cc3ccccc3F)CCO4)cc2)cc1 (configuration not stated)
EC50 [4]: 810 nM | Emax [8]: 95%

C[C@]12CC[C@H]3[C@@H](CCC4=CC(=O)CC[C@@]43C)[C@@H]1CC[C@@H]2O [TESTOSTERONE]
Papp A→B at 10 µM [1]: 13.6 ×10⁻⁶ cm/s

COc1ccc(CC2CCOC3(CCN(Cc4ccc(COc5ccc(CCC(=O)O)cc5)cc4)CC3)C2)cc1.Cl (configuration not stated)
solubility kinetic at 2 h [2]: 42 µM | fraction unbound at 5 h, 1 µM [3]: 0.007 | EC50 [4]: 280 nM | EC50 [5]: > 10 µM | Papp A→B at 10 µM [1]: 15.8 ×10⁻⁶ cm/s | half-life at 2 µM [6]: 11.8 min | CLint at 40 min, 2 µM [7]: 141 µL/min/mg | Emax [8]: 100% | EC50 [9]: > 10 µM | EC50 [10]: > 10 µM
